Assay results taken from the EternaBench riboswitch data.

System: MS2 coat protein
Test: apparent Kd, MS2 coat protein; higher = weaker binding; RNA-MaP array; FMN 200 µM where present
Procedure, shortened: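 SNAP-549-labelled MS2 coat protein, doubled from 0.7 or 1.5 nM to 3 µM, was titrated over designs transcribed by stalled E. coli RNA polymerase on Illumina sequencing-chip clusters. Titrations were run without and then with constant ligand in 100 mM Tris-HCl pH 7.5, 80 mM KCl, 4 mM MgCl2, BSA, DTT, yeast tRNA and Tween-20. The apparent Kd is the median of filtered per-cluster fits to green signal normalised to red-channel RNA signal and control-cluster median Fmax.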

[1] = designed as: ON switch for flavin mononucleotide, no ligand
[2] = ligand present: flavin mononucleotide, designed as: ON switch for flavin mononucleotide
[3] = designed as: OFF switch for flavin mononucleotide, no ligand
[4] = ligand present: flavin mononucleotide, designed as: OFF switch for flavin mononucleotide

| Sequence | apparent Kd [1] | apparent Kd [2] | apparent Kd [3] | apparent Kd [4] |
| --- | --- | --- | --- | --- |
| GGAGCAUACAUUAACAUGAGGAUCACCCAUGUCAAAAGACAUGAGGAUAUGGAUCCGAAAAGGAUCCAGAAGGCAUGGUGCUCC | 173 nM | 11.5 nM |  |  |
| GGAGCUCACAUGAACAUGAGGAUCACCCAUGUAACUAGACAUGAGGAUAUGGAUCCUAAUUGGAUCCAGAAGGCAUGGAGCUCC | 161 nM | 27.9 nM |  |  |
| GGAGCUCCUGACAUGAGGAUCACCCAUGUUCACUUAUUAACUCAGGAUAUCGUCUCGAAACGAGACGAGAAGGGAGAUGCUCCU | 8.36 nM | 6.76 nM |  |  |
| GGAUAGGACAAAGGAUAUACGUGCUAGAGAUACUAGCAAAAUUUCCUCACAUGAGGAUCACCCAUGUAGAAGGCUGUCCUAUCG |  |  | 6.93 nM | 14.7 nM |
| GGAUAGGACAGAGGAUAUAAGUGCUAGAGAUACUAGCAAAAUUUCCUCACAUGAGGAUCACCCAUGUAGAAGGCUGUCCUAUCG |  |  | 5.71 nM | 11.3 nM |
| GGAUAGGACAGAGGAUAUACAUGCUAGAGAUACUAGCAAAAUUUCCUCACAUGAGGAUCACCCAUGUAGAAGGCUGUCCUAUCG |  |  | 28.5 nM | 673 nM |
| GGAUAGGACAGAGGAUAUACGUGCUAGAGAUACCAGCAAAAUUUCCUCACAUGAGGAUCACCCAUGUAGAAGGCUGUCCUAUCG |  |  | 31.9 nM | 558 nM |
| GGAUAGGACAGAGGAUAUACGUGCUAGAGAUACUAGCAAAAUGUCCUCACAUGAGGAUCACCCAUGUAGAAGGCUGUCCUAUCG |  |  | 7.96 nM | 156 nM |
| GGAUAGGACAGAGGAUAUACGUGCUAGAGAUACUAGCAAAAUUUCCUCACAUGAGGAUCACCCAUGUAGAAGGCUGUCCUAUCG |  |  | 46 nM | 954 nM |
| GGAUAGGACAGAGGAUAUACGUGCUAGAGAUACUAGCAAAAUUUGCUCACAUGAGGAUCACCCAUGUAGAAGGCUGUCCUAUCG |  |  | 5.31 nM | 19.7 nM |
| GGAUAGGACAGAGGAUAUACGUGCUAGAGAUACUAGCUACAAAUCCUUACAUGAGGAUCACCCAUGUAGAAGGCUGUCCUAUCG |  |  | 19.3 nM | 38.3 nM |
| GGAUAGGACGGAGGAUAUACGUGCUAGAGAUACUAGCAAAAUUUCCUCACAUGAGGAUCACCCAUGUAGAAGGCUGUCCUAUCG |  |  | 12.2 nM | 222 nM |
| GGAUAGUGUCGUUAUCCGUAGCGAACAUGAGGAUCACCCAUGUAGGAUAUGUUAUUAAACUAAUAACAGAAGGGCGUGAGUCUC |  |  | 429 nM | 480 nM |
| GGAUCGAAAGUGAGGAUAUGCUGGUCCUUGGAUCAGCAGAAGGCACAUGAGGAUCACCCAUGUGGUAACGGUCC |  |  | 33.8 nM | 172 nM |
| GGAUCGAAUGUGAGGAUAUACCUAUGGAUACAUAGGUAGAAGGCACAUGAGGAUCACCCAUGUUCCUACGGUCC |  |  | 81.7 nM | 680 nM |
| GGAUCGAGUGUGAGGAUAUGCUGGUCCUUGGAUCAGCAGAAGGCACAUGAGGAUCACCCAUGUCCAAACGGUCC |  |  | 266 nM | 388 nM |
| GGAUCGAGUGUGAGGAUAUGCUGGUCCUUGGAUCAGCAGAAGGCACAUGAGGAUCACCCAUGUGAUAUCGAUCC |  |  | 56.1 nM | 541 nM |
| GGAUGACAAAGUCAUCCAAAUCGAACAUGAGGAUCACCCAUGUAGGAUAUGCUUCUCAAAGAGAAGCAGAAGGACAUGUGCUUU |  |  | 37.8 nM | 228 nM |
| GGAUGACAAAGUCAUCCUAUUCGAACAUGAGGAUCACCCAUGUAGGAUAUGCUACUCAAAGAGUAGCAGAAGGACAUGUGCCUU |  |  | 32.6 nM | 178 nM |
| GGCAGUCCGACACAGGAUAUGGGUAACGAAACAUGAGGAUCACCCAUGUGGAAACAUCGGGUUGCCUAGAAGGGUGGAAAGAUUG | 117 nM | 32.1 nM |  |  |
| GGCCCGCGCGUGAGGAUAUGCUGAUCCCAGGAUUAGCAGAAGGCACAUGAGGAUCACCCAUGUCCAACUUGUCU |  |  | 32.6 nM | 57 nM |

| Sequence | apparent Kd [1] | apparent Kd [2] | apparent Kd [3] | apparent Kd [4] |
| --- | --- | --- | --- | --- |
| GGCGAGUGAGGAUAUCUGAUGUCUAACUUCGGUUAGACAUCAGAGAAGGCACAUGAGGAUCACCCAUGUCCGCC |  |  | 19.3 nM | 17.1 nM |
| GGCGGCGCGGGCCACCGCAAAACCAGAAGGACAUGAGGAUCACCCAUGUAACAAAACAGGGCGGUGUAGGAUAUGGCAGACCCG |  |  | 14.2 nM | 25 nM |
| GGCUCCGCUCGAGGAUAUAGCUGCAUGUAGUGUCCUGAGGCACAUGAGGAUCACCCAUGUGUAGGCUAGAAGGCGACGGACGCU |  |  | 76.1 nM | 138 nM |
| GGCUGGUGACAGCAUCCAUCAAAACAUGAGGAUCACCCAUGUAGAAGGCUGUACGGUUACCGUACAGAGGAUAUACAAUGAUGA |  |  | 14.5 nM | 24.2 nM |
| GGGAGACAUGAGGAUCACCCAUGUGAAAACGUGUGAGGAUAUGAAUGGAAACCAUACUGUUCAGAAGGCACUUGUC | 89.7 nM | 36.6 nM |  |  |
| GGGCAAAAGUAGAAGGGAUAUACGAAAAGUAUAUCAGGAUAUACAUGAGGAUCACCCAUGUUCUAAAAGUGAUAAUCCUCCCUA |  |  | 70 nM | 346 nM |
| GGGCUCCCGCAGAAGGUGACAAAGUGUUCAUGUCAAGGAUAUGUGGUUCACAUGAGGAUCACCCAUGUAGGGCCCGUUAGGAAC | 97.3 nM | 23.9 nM |  |  |
| GGGCUCGGAGGAUAUACAUGAGGAUCACCCAUGUAGGGCUCGGGUAUUUCUGGGUCUUGUAGAAGGCUGGGUCU |  |  | 21.3 nM | 30 nM |
| GGGCUGGGAGGAUAUUCAUUGGGAAACAUGAGGAUCACCCAUGUGAUAUAAGGGAAAUCCGGAGAAGGCUCGGUUC |  |  | 18.1 nM | 18.8 nM |
| GGGCUGGUAACAGGAUAUCGUGCCUGGCCGGAUUACAUGAGGAUCACCCAUGUCGUUGGAACCAACGAGAAGGGUUGCCUCCCG | 199 nM | 28.7 nM |  |  |
| GGGCUGUCAGGAUAUACAUGAGGAUCACCCAUGUCGAGCUGUGAUAGGGCAAGAGUAGGUAGAAGGGACGAGAG |  |  | 34.7 nM | 36.1 nM |
| GGGCUGUCAGGAUAUGCUAGUGCUAGUGAAAGCUAGUGCUAGUAGAAGGGACAUGAGGAUCACCCAUGUGGCCC |  |  | 31.4 nM | 30.9 nM |
| GGGCUGUCAGGAUAUGGGCCCGGGCCCGAAAGGGCCCGGGUUUAGAAGGGACAUGAGGAUCACCCAUGUGGCCC |  |  | 32.5 nM | 37.2 nM |
| GGGCUGUCAGGAUAUGGGCCCGGGUUUGAAAGGGCCCGGGCCCAGAAGGGACAUGAGGAUCACCCAUGUGGCCC |  |  | 36.3 nM | 36.4 nM |
| GGGCUGUCAGGAUAUGGGCUCGGGCUCGAAAGGGCUCGGGCUCAGAAGGGACAUGAGGAUCACCCAUGUGGCCC |  |  | 35.7 nM | 32.8 nM |
| GGGUACAUCGGAGGAUAUCAAGUAAAUACAUGAGGAUCACCCAUGUCGAUGGAGACAUCGGAGAUUGAGAAGGCCGAUGUACCG | 6 nM | 5.42 nM |  |  |
| GGGUACAUCGGAGGAUAUCAUGGAAAUACAUGAGGAUCACCCAUGUCGAUGGAGACAUCGGAGAUUGAGAAGGCCGAUGUACCG | 27.3 nM | 6.38 nM |  |  |
| GGGUACAUCGGAGGAUAUCAUGUAAACACAUGAGGAUCACCCAUGUCGAUGGAGACAUCGGAGAUUGAGAAGGCCGAUGUACCG | 111 nM | 7.62 nM |  |  |
| GGGUACAUCGGAGGAUAUCAUGUAAAUACAUGAGGAUCACCCAUGUCGAUGGAGACAUCGGAGAUUCAGAAGGCCGAUGUACCG | 108 nM | 35.5 nM |  |  |
| GGGUACAUCGGAGGAUAUCAUGUAAAUACAUGAGGAUCACCCAUGUCGAUGGAGACAUCGGAGAUUGAGAAGGCCGAUAUACCG | 139 nM | 9.34 nM |  |  |
| GGGUACAUCGGAGGAUAUCAUGUAAAUACAUGAGGAUCACCCAUGUCGAUGGAGACAUCGGAGAUUGAGAAGGCCGAUGCACCG | 203 nM | 8.97 nM |  |  |
